# Data from ChEMBL document CHEMBL2177043, “HIV-1 X4 activities of polycationic "viologen" based dendrimers by interaction with the chemokine receptor CXCR4: study of structure-activity relationship” (J Med Chem, 2012).
# Active and inactive are the calls of the source. No cut-off for these calls is given here.
# What was measured:
# [1] = target: T1, C-C chemokine receptor type 5 (Homo sapiens, UniProt P51681); test: Antagonist activity against CCR5 expressed in U87.CD4.CCR5 cells assessed as inhibition of CCL3L1-induced calcium signaling incubated for 10 mins by FLIPR; format: functional, cell-based
# In short: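 U87.CD4.CCR5 cells seeded at 2 × 10⁴/well on 0.2% gelatin the day before, loaded with 4 μM Fluo-3 AM for 45 min at 37 °C, washed, then preincubated with compounds at varied concentrations in assay buffer for 10 min at 37 °C. Stimulated with 10 ng/mL LD78β (CCL3L1); Ca²⁺ flux recorded by FLIPR.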
# [2] = target: T1, C-C chemokine receptor type 5; test: Antagonist activity against CCR5 expressed in U87.CD4.CCR5 cells assessed as inhibition of CCL3L1-induced calcium signaling incubated for 10 mins by FLIPR
# [3] = Cytotoxicity against human PBMC cells by MTT assay; format: cell-based
# [4] = target: T1, C-C chemokine receptor type 5; test: Agonist activity against CCR5 expressed in U87.CD4.CCR5 cells assessed as stimulation of calcium signaling incubated for 10 mins by FLIPR
# [5] = target: T2, C-X-C chemokine receptor type 4 (Homo sapiens, UniProt P61073); test: Inhibition of anti-CXCR4 mAbs clone 1D9 binding to CXCR4 in human SUPT1 cells incubated for 30 mins by FACS
# [6] = Cytotoxicity against human MT4 cells by MTT assay; format: cell-based
# [7] = target: T2, C-X-C chemokine receptor type 4; test: Agonist activity against CXCR4 expressed in U87.CD.CXCR4 cells assessed as stimulation of calcium signaling incubated for 10 mins by FLIPR; format: functional, cell-based
# In short: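 U87.CD4 cells stably carrying CXCR4 or CCR5, trypsinized and seeded at 2 × 10⁴ cells/well on 0.2% gelatin the day before. Loaded with Fluo-3 AM (4 μM, 45 min, 37 °C), washed, then exposed to test agents alone at varied concentrations in assay buffer for 10 min at 37 °C. Cytosolic Ca²⁺ rise monitored over time by FLIPR to detect any agonist-triggered signal.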
# [8] = target: T2, C-X-C chemokine receptor type 4; test: Antagonist activity against CXCR4 expressed in U87.CD.CXCR4 cells assessed as inhibition of CXCL12-induced calcium signaling incubated for 10 mins by FLIPR; format: functional, cell-based
# In short: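 U87.CD4.CXCR4 cells seeded at 2 × 10⁴/well on 0.2% gelatin the day before, loaded with 4 μM Fluo-3 AM for 45 min at 37 °C, washed, then preincubated with compounds at varied concentrations in assay buffer for 10 min at 37 °C. Challenged with 25 ng/mL CXCL12; Ca²⁺ flux followed over time by FLIPR.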
# [9] = test system: Human immunodeficiency virus 1; test: Antiviral activity against X4 HIV1 NL4.3 infected in human MT4 cells assessed as inhibition of viral replication pre-incubated for 30 mins […]; format: functional, organism-based; conditions: Human immunodeficiency virus 1, NL4.3, MT4
# [10] = target: T2, C-X-C chemokine receptor type 4; test: Inhibition of CXCL-12'AF647 binding to CXCR4 in human SUPT1 cells incubated for 15 mins by FACS; format: cell-based
# In short: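 SupT1 cells (high CXCR4) washed, then incubated 15 min at room temperature with compounds at varied concentrations in HBSS containing 20 mM HEPES and 0.2% BSA, pH 7.4. CXCL12-AF647 added at 25 ng/mL final for 30 min at room temperature. Cells washed, fixed in 1% paraformaldehyde, and read by flow cytometry on FL4.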
# [11] = target: T2, C-X-C chemokine receptor type 4; test: Inhibition of anti-CXCR4 mAbs clone 173 binding to CXCR4 in human SUPT1 cells incubated for 30 mins by FACS
# [12] = test system: Human immunodeficiency virus 1; test: Antiviral activity against X4 HIV1 NL4.3 infected in human PBMC assessed as inhibition of viral replication pre-incubated for 30 mins measured 5 days post infection by MTT assay; format: functional, organism-based; conditions: Human immunodeficiency virus 1, NL4.3
# In short: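 Human PBMC infected with HIV-1 NL4.3. IC₅₀ is the concentration inhibiting viral replication by 50%, averaged over two independent experiments. Cytotoxicity (CC₅₀, 50% loss of PBMC viability) evaluated in the same assay.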
# [13] = target: T2, C-X-C chemokine receptor type 4; test: Inhibition of anti-CXCR4 mAbs clone 12G5 binding to CXCR4 in human SUPT1 cells incubated for 30 mins by FACS
# T2 sequence (P61073 whole entry): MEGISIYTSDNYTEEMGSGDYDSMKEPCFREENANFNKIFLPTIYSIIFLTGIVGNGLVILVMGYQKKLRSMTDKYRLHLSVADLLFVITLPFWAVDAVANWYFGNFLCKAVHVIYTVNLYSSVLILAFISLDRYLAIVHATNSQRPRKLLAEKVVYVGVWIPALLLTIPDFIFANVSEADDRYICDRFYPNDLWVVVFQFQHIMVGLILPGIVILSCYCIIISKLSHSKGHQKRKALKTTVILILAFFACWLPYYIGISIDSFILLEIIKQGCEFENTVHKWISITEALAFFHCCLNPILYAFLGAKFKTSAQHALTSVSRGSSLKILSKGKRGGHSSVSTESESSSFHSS
# T1 sequence (P51681 whole entry, looked up): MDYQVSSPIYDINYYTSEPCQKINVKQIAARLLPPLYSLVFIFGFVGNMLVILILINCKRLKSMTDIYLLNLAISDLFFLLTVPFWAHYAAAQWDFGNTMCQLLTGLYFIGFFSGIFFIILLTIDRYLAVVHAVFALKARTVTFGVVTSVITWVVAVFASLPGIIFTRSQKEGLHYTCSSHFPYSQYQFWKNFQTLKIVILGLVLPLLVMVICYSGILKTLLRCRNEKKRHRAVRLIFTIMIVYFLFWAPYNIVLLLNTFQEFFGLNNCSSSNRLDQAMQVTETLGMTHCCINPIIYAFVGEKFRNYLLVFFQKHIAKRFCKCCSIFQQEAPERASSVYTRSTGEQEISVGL
SMILES,IC50 [1] [nM],inhibition [2],CC50 [3] [µg/mL],Activity [4],IC50 [5] [nM],inhibition [5],CC50 [6] [µg/mL],Activity [7],IC50 [8] [nM],inhibition [8],IC50 [9] [µg/mL],IC50 [10] [nM],IC50 [11] [nM],inhibition [11],IC50 [12] [µg/mL],IC50 [13] [nM],inhibition [13]
CC[n+]1ccc(-c2cc[n+](Cc3cc(C[n+]4ccc(-c5cc[n+](CC)cc5)cc4)cc(C[n+]4ccc(-c5cc[n+](Cc6cc(C[n+]7ccc(-c8cc[n+](Cc9cc(C[n+]%10ccc(-c%11cc[n+](CC)cc%11)cc%10)cc(C[n+]%10ccc(-c%11cc[n+](CC)cc%11)cc%10)c9)cc8)cc7)cc(C[n+]7ccc(-c8cc[n+](Cc9cc(C[n+]%10ccc(-c%11cc[n+](Cc%12cc(C[n+]%13ccc(-c%14cc[n+](Cc%15cc(C[n+]%16ccc(-c%17cc[n+](CC)cc%17)cc%16)cc(C[n+]%16ccc(-c%17cc[n+](CC)cc%17)cc%16)c%15)cc%14)cc%13)cc(C[n+]%13ccc(-c%14cc[n+](Cc%15cc(C[n+]%16ccc(-c%17cc[n+](CC)cc%17)cc%16)cc(C[n+]%16ccc(-c%17cc[n+](CC)cc%17)cc%16)c%15)cc%14)cc%13)c%12)cc%11)cc%10)cc(C[n+]%10ccc(-c%11cc[n+](Cc%12cc(C[n+]%13ccc(-c%14cc[n+](Cc%15cc(C[n+]%16ccc(-c%17cc[n+](CC)cc%17)cc%16)cc(C[n+]%16ccc(-c%17cc[n+](CC)cc%17)cc%16)c%15)cc%14)cc%13)cc(C[n+]%13ccc(-c%14cc[n+](Cc%15cc(C[n+]%16ccc(-c%17cc[n+](CC)cc%17)cc%16)cc(C[n+]%16ccc(-c%17cc[n+](CC)cc%17)cc%16)c%15)cc%14)cc%13)c%12)cc%11)cc%10)c9)cc8)cc7)c6)cc5)cc4)c3)cc2)cc1.F[P-](F)(F)(F)(F)F.F[P-](F)(F)(F)(F)F.F[P-](F)(F)(F)(F)F.F[P-](F)(F)(F)(F)F.F[P-](F)(F)(F)(F)F.F[P-](F)(F)(F)(F)F.F[P-](F)(F)(F)(F)F.F[P-](F)(F)(F)(F)F.F[P-](F)(F)(F)(F)F.F[P-](F)(F)(F)(F)F.F[P-](F)(F)(F)(F)F.F[P-](F)(F)(F)(F)F.F[P-](F)(F)(F)(F)F.F[P-](F)(F)(F)(F)F.F[P-](F)(F)(F)(F)F.F[P-](F)(F)(F)(F)F.F[P-](F)(F)(F)(F)F.F[P-](F)(F)(F)(F)F.F[P-](F)(F)(F)(F)F.F[P-](F)(F)(F)(F)F.F[P-](F)(F)(F)(F)F.F[P-](F)(F)(F)(F)F.F[P-](F)(F)(F)(F)F.F[P-](F)(F)(F)(F)F.F[P-](F)(F)(F)(F)F.F[P-](F)(F)(F)(F)F.F[P-](F)(F)(F)(F)F.F[P-](F)(F)(F)(F)F.F[P-](F)(F)(F)(F)F.F[P-](F)(F)(F)(F)F.F[P-](F)(F)(F)(F)F.F[P-](F)(F)(F)(F)F.F[P-](F)(F)(F)(F)F.F[P-](F)(F)(F)(F)F.F[P-](F)(F)(F)(F)F.F[P-](F)(F)(F)(F)F.F[P-](F)(F)(F)(F)F.F[P-](F)(F)(F)(F)F.F[P-](F)(F)(F)(F)F.F[P-](F)(F)(F)(F)F.F[P-](F)(F)(F)(F)F.F[P-](F)(F)(F)(F)F,542,Dose-dependent effect,20,inactive,180,Dose-dependent effect,9,inactive,89.1,Dose-dependent effect,1.4,101,108,Dose-dependent effect,1.07,111,Dose-dependent effect
Cc1cn(CCC[n+]2ccc(-c3cc[n+](Cc4cc(C[n+]5ccc(-c6cc[n+](CCCn7cc(C)c(=O)[nH]c7=O)cc6)cc5)cc(-[n+]5ccc(-c6cc[n+](-c7cc(C[n+]8ccc(-c9cc[n+](CCCn%10cc(C)c(=O)[nH]c%10=O)cc9)cc8)cc(C[n+]8ccc(-c9cc[n+](CCCn%10cc(C)c(=O)[nH]c%10=O)cc9)cc8)c7)cc6)cc5)c4)cc3)cc2)c(=O)[nH]c1=O.F[P-](F)(F)(F)(F)F.F[P-](F)(F)(F)(F)F.F[P-](F)(F)(F)(F)F.F[P-](F)(F)(F)(F)F.F[P-](F)(F)(F)(F)F.F[P-](F)(F)(F)(F)F.F[P-](F)(F)(F)(F)F.F[P-](F)(F)(F)(F)F.F[P-](F)(F)(F)(F)F.F[P-](F)(F)(F)(F)F,> 32200,Dose-dependent effect,> 100,inactive,3080,Dose-dependent effect,> 100,inactive,21000,Dose-dependent effect,2.4,3400,660,Dose-dependent effect,4.62,724,Dose-dependent effect
CC[n+]1ccc(-c2cc[n+](Cc3cc(C[n+]4ccc(-c5cc[n+](CC)cc5)cc4)cc(-[n+]4ccc(-c5cc[n+](-c6cc(C[n+]7ccc(-c8cc[n+](CC)cc8)cc7)cc(C[n+]7ccc(-c8cc[n+](CC)cc8)cc7)c6)cc5)cc4)c3)cc2)cc1.F[P-](F)(F)(F)(F)F.F[P-](F)(F)(F)(F)F.F[P-](F)(F)(F)(F)F.F[P-](F)(F)(F)(F)F.F[P-](F)(F)(F)(F)F.F[P-](F)(F)(F)(F)F.F[P-](F)(F)(F)(F)F.F[P-](F)(F)(F)(F)F.F[P-](F)(F)(F)(F)F.F[P-](F)(F)(F)(F)F,> 39200,Dose-dependent effect,> 100,inactive,3360,Dose-dependent effect,> 100,inactive,24000,Dose-dependent effect,1.1,5800,544,Dose-dependent effect,5.6,768,Dose-dependent effect
